Assay results from ChEMBL document CHEMBL1147426, “Thiazoles and thiopyridines: novel series of high affinity h5HT(7) ligands” (Bioorg Med Chem Lett, 2004).

Tests used:
Assay type in all cases: cell-based
[1] = target: T1, 5-hydroxytryptamine receptor 1A (Homo sapiens, UniProt P08908); assay: Binding affinity towards human 5-hydroxytryptamine 1A receptor by the displacement of [3H]5-HT radioligand from the cloned receptor expressed in HeLa cells
T1 sequence (P08908 whole entry): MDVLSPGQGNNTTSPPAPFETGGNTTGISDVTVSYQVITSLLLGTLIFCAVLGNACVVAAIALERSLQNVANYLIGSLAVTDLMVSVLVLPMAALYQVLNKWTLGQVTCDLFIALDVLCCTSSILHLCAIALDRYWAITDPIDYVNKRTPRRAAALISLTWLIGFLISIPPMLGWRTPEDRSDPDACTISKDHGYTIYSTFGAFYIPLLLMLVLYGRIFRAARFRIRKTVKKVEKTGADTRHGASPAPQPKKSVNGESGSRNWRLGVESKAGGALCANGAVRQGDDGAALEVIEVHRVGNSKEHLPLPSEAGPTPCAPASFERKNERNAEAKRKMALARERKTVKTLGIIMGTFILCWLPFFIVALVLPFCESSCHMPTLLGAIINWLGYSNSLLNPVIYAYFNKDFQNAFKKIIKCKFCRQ
Outline: (§1)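 Affinities are given as the geometric mean of 3–6 independent determinations; some values rest on only 2 determinations.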

[2] = target: 5-hydroxytryptamine receptor 2A (Homo sapiens, UniProt P28223); assay: Binding affinity towards human 5-hydroxytryptamine 2A receptor by the displacement of [3H]ketanserin radioligand from the cloned receptor expressed in CHO cells; outline: as §1
[3] = target: 5-hydroxytryptamine receptor 7 (Homo sapiens, UniProt P34969); assay: Binding affinity towards human 5-hydroxytryptamine 7 receptor by the displacement of [3H]-5-HT radioligand from the cloned receptor expressed in CHO cells
D(2) dopamine receptor = D(2) dopamine receptor (Homo sapiens, UniProt P14416); assay: Binding affinity towards human dopamine receptor D2 by the displacement of [3H]spiperone radioligand from the cloned receptor expressed in CHO cells; outline: as §1
Chain of D(2) dopamine receptor (P14416 whole entry): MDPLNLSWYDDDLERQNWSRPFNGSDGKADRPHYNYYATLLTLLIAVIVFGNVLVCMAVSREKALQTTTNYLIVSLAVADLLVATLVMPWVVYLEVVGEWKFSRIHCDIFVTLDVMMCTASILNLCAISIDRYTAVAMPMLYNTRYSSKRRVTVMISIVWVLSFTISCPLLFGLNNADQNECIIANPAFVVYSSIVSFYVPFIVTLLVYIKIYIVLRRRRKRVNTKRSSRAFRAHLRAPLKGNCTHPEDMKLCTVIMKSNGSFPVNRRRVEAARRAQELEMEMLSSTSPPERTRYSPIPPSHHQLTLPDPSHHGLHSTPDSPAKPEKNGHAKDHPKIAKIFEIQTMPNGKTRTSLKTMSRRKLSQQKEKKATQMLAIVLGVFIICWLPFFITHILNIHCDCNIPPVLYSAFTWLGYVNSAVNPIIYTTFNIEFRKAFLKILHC

Chain of 5-hydroxytryptamine receptor 2A (P28223 whole entry): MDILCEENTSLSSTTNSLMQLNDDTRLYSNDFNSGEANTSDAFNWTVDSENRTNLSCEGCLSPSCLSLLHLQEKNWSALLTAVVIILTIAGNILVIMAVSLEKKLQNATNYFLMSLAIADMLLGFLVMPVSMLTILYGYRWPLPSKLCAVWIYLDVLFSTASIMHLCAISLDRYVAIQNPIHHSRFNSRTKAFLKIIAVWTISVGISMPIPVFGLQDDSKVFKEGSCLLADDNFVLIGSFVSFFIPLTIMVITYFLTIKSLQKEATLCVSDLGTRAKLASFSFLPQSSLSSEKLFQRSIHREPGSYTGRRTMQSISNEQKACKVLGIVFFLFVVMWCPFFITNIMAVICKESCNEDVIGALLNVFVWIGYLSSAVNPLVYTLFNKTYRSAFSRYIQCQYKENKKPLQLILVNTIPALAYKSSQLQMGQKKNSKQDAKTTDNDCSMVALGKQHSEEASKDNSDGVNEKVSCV
Chain of 5-hydroxytryptamine receptor 7 (P34969 whole entry): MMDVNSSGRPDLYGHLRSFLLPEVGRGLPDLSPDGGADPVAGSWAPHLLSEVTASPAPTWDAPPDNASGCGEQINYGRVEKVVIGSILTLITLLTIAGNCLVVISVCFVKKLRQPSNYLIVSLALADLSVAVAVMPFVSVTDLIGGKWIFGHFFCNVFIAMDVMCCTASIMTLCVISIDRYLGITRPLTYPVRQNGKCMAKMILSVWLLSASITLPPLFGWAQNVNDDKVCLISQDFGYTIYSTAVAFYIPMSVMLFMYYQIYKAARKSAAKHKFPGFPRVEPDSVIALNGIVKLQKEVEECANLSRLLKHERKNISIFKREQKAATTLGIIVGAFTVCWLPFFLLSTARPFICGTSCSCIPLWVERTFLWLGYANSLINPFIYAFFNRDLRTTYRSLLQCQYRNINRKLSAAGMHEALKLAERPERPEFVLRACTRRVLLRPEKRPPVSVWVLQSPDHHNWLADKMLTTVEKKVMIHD

SMILES	Ki [1] [nM]	Ki [2] [nM]	Ki [3] [nM]	Ki (D(2) dopamine receptor) [nM]
CN(C)CCSc1cccc(Br)n1	37	270	4.1	870
CN(C)CCSc1nnc(-c2ccccc2)o1	–	–	> 4000	–
CN(C)CCSc1cccc(C2CCCCC2)n1	8.7	230	0.7	1300
CN(C)CCSc1cccc(C2(O)CCCCC2)n1	41	480	7.2	> 1000
CN(C)CCSc1n[nH]c(-c2ccccc2)n1	–	–	1200	–
Cc1sc(SCCN(C)C)nc1-c1ccccc1	–	–	170	–
CN(C)CCSc1nccs1	–	–	6800	–
CN(C)CCSc1nc(C(C)(C)C)cs1	2200	1200	22	> 1000
CN(C)CCSc1cccc(-c2ccccc2)n1	–	–	–	450
CN(C)CCSc1nc2ccccc2s1	830	1000	84	> 1000
CN(C)CCSc1ccnc(-c2ccccc2)c1	1200	–	100	–
CN(C)CCSc1nc(-c2ccccc2)cs1	210	640	12	> 1000
CN(C)CCSc1nc(-c2ccncc2)cs1	90	> 200	27	130
CN(C)CCSc1ncc(-c2ccccc2)s1	–	–	3200	–
